ChEMBL document CHEMBL1156453, “Cellular characterization of a novel focal adhesion kinase inhibitor” (J Biol Chem, 2007)
Active and inactive are the calls of the source. No cut-off for these calls is given here.

Key:
[1] = molecular target: Cyclin-dependent kinase 7 (Homo sapiens, UniProt P50613); test: Inhibition of human CDK7/cyclinH/MAT1
[2] = molecular target: Calcium/calmodulin-dependent protein kinase type IV (Homo sapiens) (UniProt Q16566); test: Inhibition of human CaMK4 at 1 uM
[3] = molecular target: Mitogen-activated protein kinase 8 (Homo sapiens) (UniProt P45983); test: Inhibition of human JNK1alpha1 at 1 uM
[4] = Inhibition of ACK at 1 uM
Procedure, shortened: (§1)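 Recombinant kinases were screened in a commercial profiling panel with the compound at a single concentration of 1 μM. The read-out is percent inhibition of each enzyme's kinase activity.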

[5] = tested on: REF52; test: Induction of apoptosis in attached rat REF52 cells assessed as histone accumulation after 24 hrs by ELISA; format: functional, cell-based
Procedure, shortened: (§2)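 Attached cells in serum-containing medium treated with inhibitor at the indicated concentrations, 24 h for REF52 and PC3, 16 h for MDCK, then lysed. Free histones in lysates measured by cell death detection ELISA, in duplicate. Untreated adherent cells were the negative control. Cells suspended 16–24 h in serum-free medium were the positive control. One of three experiments shown.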

[6] = tested on: MDCK; test: Induction of apoptosis in attached dog MDCK cells assessed as histone accumulation after 16 hrs by ELISA; format: functional, cell-based; details: Canis lupus familiaris; procedure, shortened: as §2
[7] = tested on: NIH3T3; test: Inhibition of focal adhesion turnover in wounded mouse NIH3T3 cells expressing GFP-paxillin assessed as decrease in rate of disassembly by TIRF microscopy; format: functional, cell-based
[8] = molecular target: RAF proto-oncogene serine/threonine-protein kinase (Homo sapiens) (UniProt P04049); test: Inhibition of human c-RAF at 1 uM
[9] = Cell number in rat REF52 cells at 10 uM after 3 days as % of control; details: REF52, 72 h
[10] = species on record: Homo sapiens; test: Inhibition of human PKA at 1 uM; procedure, shortened: as §1
[11] = molecular target: RAC-alpha serine/threonine-protein kinase (Homo sapiens) (UniProt P31749); test: Inhibition of AKT at 1 uM
[12] = molecular target: T1, Glycogen synthase kinase-3 beta (Homo sapiens, UniProt P49841); test: Inhibition of human GSK3-beta
Target sequence in this assay (P49841 whole entry): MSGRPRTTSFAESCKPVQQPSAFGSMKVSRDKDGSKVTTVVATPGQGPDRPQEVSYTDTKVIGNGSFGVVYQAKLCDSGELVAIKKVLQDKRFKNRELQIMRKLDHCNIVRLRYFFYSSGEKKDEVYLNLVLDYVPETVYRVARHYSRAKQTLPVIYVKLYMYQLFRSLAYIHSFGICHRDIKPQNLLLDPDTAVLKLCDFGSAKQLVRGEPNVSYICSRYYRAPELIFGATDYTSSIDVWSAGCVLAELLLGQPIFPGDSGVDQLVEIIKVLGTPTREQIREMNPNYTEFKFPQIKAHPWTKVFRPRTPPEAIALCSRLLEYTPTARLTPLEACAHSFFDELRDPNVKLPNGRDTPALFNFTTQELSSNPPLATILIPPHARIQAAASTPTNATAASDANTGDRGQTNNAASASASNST

[13] = molecular target: Proto-oncogene tyrosine-protein kinase Src (Homo sapiens) (UniProt P12931); test: Inhibition of human cSRC at 1 uM
[14] = tested on: PC-3; test: Cell number in human PC3 cells at 10 uM after 3 days as % of control; details: PC-3, 72 h
[15] = molecular target: Insulin-like growth factor 1 receptor (Homo sapiens) (UniProt P08069); test: Inhibition of IGF1R at 1 uM
[16] = molecular target: Protein-tyrosine kinase 2-beta (Homo sapiens, UniProt Q14289); test: Inhibition of Pyk2
Procedure, shortened: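 Recombinant Pyk2 was run in parallel with the FAK kinase assay. That assay measures phosphorylation of a poly(Glu/Tyr) (4:1) substrate in an ELISA read with anti-phosphotyrosine (PY20) and an HRP secondary. Compounds were serially diluted at ½-log steps from a 1 μm top concentration, each concentration was run in triplicate, and IC50 was fitted by the Hill slope model.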

[17] = molecular target: Ephrin type-B receptor 2 (Homo sapiens) (UniProt P29323); test: Inhibition of EphB2 at 1 uM
[18] = molecular target: Dual specificity mitogen-activated protein kinase kinase 6 (Homo sapiens) (UniProt P52564); test: Inhibition of MKK6 at 1 uM
[19] = molecular target: Tyrosine-protein kinase Lck (Homo sapiens) (UniProt P06239); test: Inhibition of LCK at 1 uM
[20] = molecular target: Cyclin-dependent kinase 3 (Homo sapiens) (UniProt Q00526); test: Inhibition of human CDK3/cyclinE at 1 uM
[21] = tested on: NIH3T3; test: Inhibition of focal adhesion turnover in wounded mouse NIH3T3 cells expressing GFP-paxillin assessed as average adhesion life-time at 10 uM by TIRF microscopy; format: functional
[22] = molecular target: T1, Glycogen synthase kinase-3 beta; test: Inhibition of human GSK3-beta at 1 uM; procedure, shortened: as §1
Target sequence in this assay (P49841 whole entry, looked up): as the sequence (P49841 whole entry) above

[23] = Inhibition of cell migration of rat REF52 cells assessed as reduction in rate of movement of cell into wound at 10 uM by wound healing assay in presence of 10% serum; format: functional; set-up: scale not given: the % may be the effect or the level left
[24] = species on record: Homo sapiens; test: Inhibition of human CDK5/p35 at 1 uM; procedure, shortened: as §1
[25] = molecular target: Tyrosine-protein kinase BTK (Homo sapiens) (UniProt Q06187); test: Inhibition of BTK at 1 uM
[26] = molecular target: Tyrosine-protein kinase JAK3 (Homo sapiens) (UniProt P52333); test: Inhibition of JAK3 at 1 uM
[27] = tested on: Fibroblast; test: Inhibition of cell growth in […] fibroblast at 10 uM; format: functional, cell-based
[28] = molecular target: Cyclin-dependent kinase 1/cyclin B1 (Homo sapiens) (UniProt P06493+P14635); test: Inhibition of human CDK1/cyclinB at 1 uM; format: protein-complex assay; procedure, shortened: as §1
[29] = molecular target: Insulin receptor (Homo sapiens) (UniProt P06213); test: Inhibition of IR at 1 uM
[30] = molecular target: Mast/stem cell growth factor receptor Kit (Homo sapiens) (UniProt P10721); test: Inhibition of c-kit at 1 uM
[31] = molecular target: Ribosomal protein S6 kinase beta-1 (Homo sapiens) (UniProt P23443); test: Inhibition of human P70S6K at 1 uM
[32] = molecular target: Tyrosine-protein kinase ABL1 (Homo sapiens) (UniProt P00519); test: Inhibition of human Abl at 1 uM
[33] = Inhibition of 10% serum-stimulated cell migration of rat REF52 cells at 10 uM pretreated for 30 mins measured after 6 hrs by transwell assay relative to control; format: functional
Procedure, shortened: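 Modified Boyden transwell, 8-μm pores. REF52 cells (1 × 10⁵) pretreated 30 min with inhibitor, which stayed in both chambers. Attractant was 10% FBS in the lower chamber, or membrane underside coated with 1.5 μg/ml fibronectin overnight at 4 °C under serum-free DMEM. Migration 6 h at 37 °C. Underside cells fixed, crystal-violet stained and counted in four fields. Triplicates normalized to untreated control; ANOVA then t-tests.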

[34] = molecular target: Dual specificity mitogen-activated protein kinase kinase 1 (Homo sapiens) (UniProt Q02750); test: Inhibition of human MEK1 at 1 uM

Sequence of Tyrosine-protein kinase ABL1 (Homo sapiens) (P00519 whole entry): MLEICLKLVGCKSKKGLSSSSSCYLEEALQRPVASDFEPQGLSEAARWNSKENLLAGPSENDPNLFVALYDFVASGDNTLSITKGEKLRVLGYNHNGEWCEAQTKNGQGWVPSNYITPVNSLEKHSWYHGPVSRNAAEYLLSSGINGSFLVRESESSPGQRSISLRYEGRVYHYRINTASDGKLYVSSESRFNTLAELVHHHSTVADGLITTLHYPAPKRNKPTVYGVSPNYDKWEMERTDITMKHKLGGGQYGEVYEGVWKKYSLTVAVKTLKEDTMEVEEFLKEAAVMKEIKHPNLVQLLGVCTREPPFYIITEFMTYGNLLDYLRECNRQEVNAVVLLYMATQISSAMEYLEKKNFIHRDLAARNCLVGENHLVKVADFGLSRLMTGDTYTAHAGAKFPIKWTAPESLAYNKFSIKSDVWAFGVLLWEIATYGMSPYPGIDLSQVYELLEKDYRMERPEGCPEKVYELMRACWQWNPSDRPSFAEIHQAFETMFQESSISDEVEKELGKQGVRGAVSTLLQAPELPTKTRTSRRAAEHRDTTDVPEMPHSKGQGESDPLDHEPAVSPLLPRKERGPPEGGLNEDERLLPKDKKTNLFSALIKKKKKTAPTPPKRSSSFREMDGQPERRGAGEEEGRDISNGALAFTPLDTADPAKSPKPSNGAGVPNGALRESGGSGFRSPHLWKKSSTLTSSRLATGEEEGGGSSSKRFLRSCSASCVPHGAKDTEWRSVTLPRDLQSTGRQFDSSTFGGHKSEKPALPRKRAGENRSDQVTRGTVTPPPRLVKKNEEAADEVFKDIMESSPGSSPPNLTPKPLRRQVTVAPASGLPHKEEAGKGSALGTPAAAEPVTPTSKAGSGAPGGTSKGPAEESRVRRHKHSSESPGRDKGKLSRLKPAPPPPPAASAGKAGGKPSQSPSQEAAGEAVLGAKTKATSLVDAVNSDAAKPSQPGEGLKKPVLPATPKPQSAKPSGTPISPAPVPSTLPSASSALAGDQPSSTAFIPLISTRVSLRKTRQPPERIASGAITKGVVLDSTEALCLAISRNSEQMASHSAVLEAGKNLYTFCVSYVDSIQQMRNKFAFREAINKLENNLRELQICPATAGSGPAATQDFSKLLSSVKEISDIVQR
Sequence of Insulin receptor (Homo sapiens) (P06213 28-758 limits assumed): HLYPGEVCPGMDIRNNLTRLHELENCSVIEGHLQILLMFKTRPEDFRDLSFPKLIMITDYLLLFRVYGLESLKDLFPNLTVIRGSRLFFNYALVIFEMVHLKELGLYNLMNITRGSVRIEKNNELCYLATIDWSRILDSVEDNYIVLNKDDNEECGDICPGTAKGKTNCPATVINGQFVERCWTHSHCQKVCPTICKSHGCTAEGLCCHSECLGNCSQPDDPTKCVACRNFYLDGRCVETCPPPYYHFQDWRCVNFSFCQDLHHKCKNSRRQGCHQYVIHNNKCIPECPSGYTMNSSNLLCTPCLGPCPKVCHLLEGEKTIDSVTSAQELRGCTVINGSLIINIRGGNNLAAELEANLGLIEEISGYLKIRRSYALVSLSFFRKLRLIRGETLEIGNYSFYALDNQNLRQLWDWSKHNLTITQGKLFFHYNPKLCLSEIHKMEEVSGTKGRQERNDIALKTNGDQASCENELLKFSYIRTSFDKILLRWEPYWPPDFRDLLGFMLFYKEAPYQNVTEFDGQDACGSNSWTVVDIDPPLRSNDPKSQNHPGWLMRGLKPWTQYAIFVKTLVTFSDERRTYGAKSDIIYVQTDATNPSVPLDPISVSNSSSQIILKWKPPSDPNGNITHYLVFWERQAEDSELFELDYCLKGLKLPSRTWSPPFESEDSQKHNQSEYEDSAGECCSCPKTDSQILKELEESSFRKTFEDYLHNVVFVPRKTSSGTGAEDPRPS
Sequence of Insulin receptor (Homo sapiens) (P06213 763-1382 limits assumed): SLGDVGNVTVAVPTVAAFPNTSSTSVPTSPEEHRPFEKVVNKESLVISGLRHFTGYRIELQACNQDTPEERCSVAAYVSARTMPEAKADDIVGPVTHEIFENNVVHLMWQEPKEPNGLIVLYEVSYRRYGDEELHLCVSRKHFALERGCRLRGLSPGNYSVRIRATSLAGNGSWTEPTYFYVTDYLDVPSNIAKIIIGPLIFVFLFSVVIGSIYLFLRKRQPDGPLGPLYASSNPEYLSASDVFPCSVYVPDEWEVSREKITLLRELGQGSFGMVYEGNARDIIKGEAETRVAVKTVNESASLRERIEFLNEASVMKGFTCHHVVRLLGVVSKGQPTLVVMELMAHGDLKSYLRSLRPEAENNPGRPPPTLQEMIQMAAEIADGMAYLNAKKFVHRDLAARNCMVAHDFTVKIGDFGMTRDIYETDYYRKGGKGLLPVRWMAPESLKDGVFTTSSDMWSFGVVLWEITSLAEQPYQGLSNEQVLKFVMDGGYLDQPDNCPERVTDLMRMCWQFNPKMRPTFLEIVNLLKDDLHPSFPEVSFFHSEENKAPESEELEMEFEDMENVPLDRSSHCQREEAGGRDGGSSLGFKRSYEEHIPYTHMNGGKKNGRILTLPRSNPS
Sequence of Mast/stem cell growth factor receptor Kit (Homo sapiens) (P10721 whole entry): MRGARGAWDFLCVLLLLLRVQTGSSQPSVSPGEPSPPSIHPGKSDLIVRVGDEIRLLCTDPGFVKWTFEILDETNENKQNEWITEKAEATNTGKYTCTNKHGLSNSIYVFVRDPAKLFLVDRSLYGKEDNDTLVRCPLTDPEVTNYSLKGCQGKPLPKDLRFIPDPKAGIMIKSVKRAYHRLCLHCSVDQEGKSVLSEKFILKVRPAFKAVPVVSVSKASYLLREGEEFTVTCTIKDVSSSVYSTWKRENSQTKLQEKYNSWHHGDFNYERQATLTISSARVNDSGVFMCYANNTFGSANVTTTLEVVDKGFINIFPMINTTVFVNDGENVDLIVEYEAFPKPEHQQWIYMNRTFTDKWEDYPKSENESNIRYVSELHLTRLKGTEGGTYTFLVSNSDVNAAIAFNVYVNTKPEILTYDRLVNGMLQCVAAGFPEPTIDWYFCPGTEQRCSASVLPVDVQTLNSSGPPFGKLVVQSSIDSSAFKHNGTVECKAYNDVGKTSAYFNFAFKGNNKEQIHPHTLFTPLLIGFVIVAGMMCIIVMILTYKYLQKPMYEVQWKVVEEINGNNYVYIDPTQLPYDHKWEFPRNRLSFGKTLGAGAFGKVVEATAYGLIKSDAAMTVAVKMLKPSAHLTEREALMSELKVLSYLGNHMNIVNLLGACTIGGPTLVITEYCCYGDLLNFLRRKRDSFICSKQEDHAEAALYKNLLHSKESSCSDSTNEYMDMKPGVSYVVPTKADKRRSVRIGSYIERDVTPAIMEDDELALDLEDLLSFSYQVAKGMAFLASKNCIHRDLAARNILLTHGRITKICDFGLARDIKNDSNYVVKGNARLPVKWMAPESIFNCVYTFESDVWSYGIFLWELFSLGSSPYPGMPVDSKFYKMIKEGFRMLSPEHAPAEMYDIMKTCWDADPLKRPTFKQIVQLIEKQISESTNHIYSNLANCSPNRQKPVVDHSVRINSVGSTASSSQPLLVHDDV
Sequence of RAC-alpha serine/threonine-protein kinase (Homo sapiens) (P31749 whole entry): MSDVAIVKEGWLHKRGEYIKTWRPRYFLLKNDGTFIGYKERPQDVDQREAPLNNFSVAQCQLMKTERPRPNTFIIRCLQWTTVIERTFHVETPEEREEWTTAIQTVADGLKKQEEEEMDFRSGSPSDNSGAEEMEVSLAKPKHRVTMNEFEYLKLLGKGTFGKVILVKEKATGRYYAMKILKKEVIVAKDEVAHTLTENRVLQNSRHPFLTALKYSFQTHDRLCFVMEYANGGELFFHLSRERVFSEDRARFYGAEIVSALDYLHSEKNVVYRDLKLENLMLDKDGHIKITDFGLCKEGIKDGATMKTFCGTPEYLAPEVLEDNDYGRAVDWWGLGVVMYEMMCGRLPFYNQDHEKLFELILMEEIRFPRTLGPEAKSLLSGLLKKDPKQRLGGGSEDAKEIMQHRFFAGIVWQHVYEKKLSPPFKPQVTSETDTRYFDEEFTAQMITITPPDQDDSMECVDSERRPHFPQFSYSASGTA
Sequence of Calcium/calmodulin-dependent protein kinase type IV (Homo sapiens) (Q16566 whole entry): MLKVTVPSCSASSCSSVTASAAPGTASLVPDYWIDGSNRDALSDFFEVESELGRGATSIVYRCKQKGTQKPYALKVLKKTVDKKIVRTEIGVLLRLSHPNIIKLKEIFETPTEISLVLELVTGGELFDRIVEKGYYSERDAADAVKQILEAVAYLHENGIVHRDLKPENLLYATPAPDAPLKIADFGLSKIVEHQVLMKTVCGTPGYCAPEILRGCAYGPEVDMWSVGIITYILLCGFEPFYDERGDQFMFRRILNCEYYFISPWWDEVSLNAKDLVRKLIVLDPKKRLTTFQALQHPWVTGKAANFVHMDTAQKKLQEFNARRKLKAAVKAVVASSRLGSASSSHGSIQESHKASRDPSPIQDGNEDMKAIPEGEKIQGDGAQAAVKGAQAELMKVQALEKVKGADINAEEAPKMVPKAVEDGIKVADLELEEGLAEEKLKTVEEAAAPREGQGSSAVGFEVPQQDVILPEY

In the case of `CS(=O)(=O)c1cccc(CNc2nc(Nc3ccc4c(c3)CCC(=O)N4)ncc2C(F)(F)F)c1`, the IC50 [1] is reported as 197 nM, the inhibition [2] is reported as 0% and the inhibition [3] is reported as 4%. For the same compound, the inhibition [4] was 29%, the Activity [5] was “inactive” and the Activity [6] was “inactive”. For the same compound, the Activity [7] was “Active”, the inhibition [8] was 0% and the level, % of control at 10 µM [9] was 7%. The inhibition [10] was 0%, the inhibition [11] was 0% and the IC50 [12] was greater than 1000 nM. It also gave an inhibition [13] of 1%, a level, % of control at 10 µM [14] of 17% and an inhibition [15] of 21%. The IC50 [16] was greater than 1000 nM, the inhibition [17] was 11% and the inhibition [18] was 16%. It also gave an inhibition [19] of 0%, an inhibition [20] of 44% and a Time [21] of 42 min. For the same compound, the inhibition [22] was 64%, the Activity [23] was 60% and the inhibition [24] was 0%. The inhibition [25] was 11%, the inhibition [26] was 27% and the Activity [27] was “Active”. For the same compound, the inhibition [28] was 77%, the inhibition [29] was 27% and the inhibition [30] was 25%. It also gave an inhibition [31] of 31%, an inhibition [32] of 8% and an Activity [33] of 0.3. For the same compound, the inhibition [34] was 20%.
